{
  "source": "ChEMBL document CHEMBL1811823",
  "about": "“Quinazolinone linked pyrrolo[2,1-c][1,4]benzodiazepine (PBD) conjugates: Design, synthesis and biological evaluation as potential anticancer agents” (2010)",
  "key": {"A498": {"system": "A498", "test": "Growth inhibition of human A498 cells by NCI anti-cancer screening method", "format": "functional"}, "MCF7": {"system": "MCF7", "test": "Growth inhibition of human MCF7 cells by NCI anti-cancer screening method", "format": "functional"}, "A-375 [1]": {"system": "A-375", "test": "Increase in p27 protein expression in human A375 cells at 4 uM after 24 hrs by Western blot", "format": "functional, cell-based", "method_in_brief": "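A375 cells (DMEM, 10% FCS, 37 °C, 5% CO2) were treated at 4 µM for 24 h. Lysates were loaded at 30 µg protein/lane on 12% SDS-PAGE and transferred to PVDF. Membranes were blocked 2 h in TBST, incubated with primary antibody overnight at 4 °C (p53 1:100, p27 1:500, NF-κB p65 1:500), then HRP secondary 1 h, with chemiluminescent detection. β-actin was the loading control; untreated and DMSO controls were run.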"}, "A-375 [2]": {"system": "A-375", "test": "Increase in active caspase-3 protein level in human A375 cells at 4 uM after 24 hrs by Western blot", "format": "functional, cell-based", "method_in_brief": "(§1)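 A375 cells were exposed 24 h at 4 µM. Lysates (30 µg/lane) were run on 12% SDS-PAGE and transferred to PVDF, then probed overnight at 4 °C with anti-cleaved caspase-3 (1:200, detects 21 kDa) or anti-PARP (1:2000, detects 113 and 85 kDa). HRP secondary and chemiluminescence were used. β-tubulin was the loading control; untreated and DMSO controls were included.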"}, "MDA-MB-435": {"system": "MDA-MB-435", "test": "Growth inhibition of human MDA-MB-435 cells by NCI anti-cancer screening method", "format": "functional"}, "MOLT-4": {"system": "MOLT-4", "test": "Growth inhibition of human MOLT4 cells by NCI anti-cancer screening method", "format": "functional"}, "M14": {"system": "M14", "test": "Growth inhibition of human M14 cells by NCI anti-cancer screening method", "format": "functional"}, "EKVX": {"system": "EKVX", "test": "Growth inhibition of human EKVX cells by NCI anti-cancer screening method", "format": "functional"}, "CAKI-1": {"system": "CAKI-1", "test": "Growth inhibition of human Caki1 cells by NCI anti-cancer screening method", "format": "functional"}, "SK-OV-3": {"system": "SK-OV-3", "test": "Growth inhibition of human SKOV3 cells by NCI anti-cancer screening method", "format": "functional"}, "NCI [3]": {"system": "NCI", "test": "Growth inhibition of human […] cells by NCI anti-cancer screening method", "format": "functional"}, "A-375 [4]": {"system": "A-375", "test": "Increase in active PARP cleavage product (85kDa) level in human A375 cells at 4 uM after 24 hrs by Western blot", "format": "functional, cell-based", "method_in_brief": "as §1"}, "MDA-MB-468": {"system": "MDA-MB-468", "test": "Growth inhibition of human MDA-MB-468 cells by NCI anti-cancer screening method", "format": "functional"}, "SNB-75": {"system": "SNB-75", "test": "Growth inhibition of human SNB75 cells by NCI anti-cancer screening method", "format": "functional"}, "MDA-MB-231": {"system": "MDA-MB-231", "test": "Growth inhibition of human MDA-MB-231 cells by NCI anti-cancer screening method", "format": "functional"}, "K562": {"system": "K562", "test": "Growth inhibition of human K562 cells by NCI anti-cancer screening method", "format": "functional"}, "NCI [5]": {"system": "NCI", "test": "Growth inhibition of human Hs 578T cells by NCI anti-cancer screening method", "format": "functional"}, "SNB-19": {"system": "SNB-19", "test": "Growth inhibition of human SNB19 cells by NCI anti-cancer screening method", "format": "functional"}, "Nucleic Acid": {"system": "Nucleic Acid", "test": "Binding affinity to calf thymus DNA assessed as change in melting temperature at 20 uM at pH 7 incubated for 18 hrs at 37 degC by thermal denaturation assay", "format": "nucleic-acid assay", "conditions": "Bos taurus", "method_in_brief": "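CT-DNA (100 µM in phosphate) with 20 µM ligand, 1:5 [PBD]/[DNA], in 10 mM sodium phosphate/1 mM Na2EDTA buffer pH 7.00. Ligand added from methanol solution; incubated at 37 °C for 0 or 18 h. A260 monitored while heating 1 °C/min over 40–90 °C. Tm taken from d(A260)/dT maxima; ΔTm = Tm(DNA+PBD) − Tm(DNA alone). Values are means of at least three determinations, corrected for methanol cosolvent.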"}, "SK-MEL-2": {"system": "SK-MEL-2", "test": "Growth inhibition of human SK-MEL-2 cells by NCI anti-cancer screening method", "format": "functional"}, "KM12": {"system": "KM12", "test": "Growth inhibition of human KM12 cells by NCI anti-cancer screening method", "format": "functional"}, "HCT-15": {"system": "HCT-15", "test": "Growth inhibition of human HCT15 cells by NCI anti-cancer screening method", "format": "functional"}, "HT-29": {"system": "HT-29", "test": "Growth inhibition of human HT-29 cells by NCI anti-cancer screening method", "format": "functional"}, "HL-60": {"system": "HL-60", "test": "Growth inhibition of human HL-60(TB) cells by NCI anti-cancer screening method", "format": "functional", "method_in_brief": "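Cells grown in RPMI 1640 with 10% FBS and 2 mM L-glutamine were plated at a density set by doubling time. They were held 24 h at 37 °C in 5% CO2 before drug was added, then exposed continuously for 48 h. Cells were fixed with cold TCA (10% final) for 60 min at 4 °C and stained with 0.4% SRB. Bound dye was eluted in 10 mM Tris base and read at 540 nm. Percent growth was taken versus control wells.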"}, "DU-145": {"system": "DU-145", "test": "Growth inhibition of human DU145 cells by NCI anti-cancer screening method", "format": "functional"}, "NCI-H522": {"system": "NCI-H522", "test": "Growth inhibition of human NCI-H522 cells by NCI anti-cancer screening method", "format": "functional"}, "A-375 [6]": {"system": "A-375", "test": "Increase in p21 mRNA expression in human A375 cells at 4 uM after 24 hrs by RT-PCR", "format": "functional, cell-based", "method_in_brief": "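RT-PCR on RNA from A375 cells treated 24 h at 4 µM, using Bcl-2- or p21-specific primers with GAPDH as internal control. Products were visualized on 1% agarose gels stained with ethidium bromide. Untreated and DMSO-treated cells served as controls.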"}, "UACC-257": {"system": "UACC-257", "test": "Growth inhibition of human UACC257 cells by NCI anti-cancer screening method", "format": "functional"}, "OVCAR-5": {"system": "OVCAR-5", "test": "Growth inhibition of human OVCAR5 cells by NCI anti-cancer screening method", "format": "functional"}, "NCI [7]": {"system": "NCI", "test": "Growth inhibition of human RXF393 cells by NCI anti-cancer screening method", "format": "functional"}, "OVCAR-4": {"system": "OVCAR-4", "test": "Growth inhibition of human OVCAR4 cells by NCI anti-cancer screening method", "format": "functional"}, "NCI-H322M": {"system": "NCI-H322M", "test": "Growth inhibition of human NCI-H322M cells by NCI anti-cancer screening method", "format": "functional"}, "HOP-92": {"system": "HOP-92", "test": "Growth inhibition of human HOP92 cells by NCI anti-cancer screening method", "format": "functional"}, "A-375 [8]": {"system": "A-375", "test": "Cytotoxicity against human A375 cells assessed as cell viability after 24 hrs by MTT assay", "format": "functional", "method_in_brief": "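A375 cells seeded at 10,000/well, incubated overnight, then treated for 24 h. MTT added at 10% of culture volume for 2 h at 37 °C. Formazan dissolved in 20% SDS/50% DMF overnight at 37 °C; absorbance read at 570 nm against a medium blank. Viability expressed as percent of untreated cells.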"}, "SR": {"system": "SR", "test": "Growth inhibition of human SR cells by NCI anti-cancer screening method", "format": "functional"}, "SK-MEL-5": {"system": "SK-MEL-5", "test": "Growth inhibition of human SK-MEL-5 cells by NCI anti-cancer screening method", "format": "functional"}},
  "note": "Calls of active or inactive are those of the source. No cut-off for these calls is given here.",
  "data": [
    {"smiles": "COc1cc2c(cc1OCCCCCOc1ccc(-n3c(C)nc4ccccc4c3=O)cc1)N=C[C@@H]1CCCN1C2=O", "values": [
      {"measurement": "GI50", "setting": "A498", "value": 160, "unit": "nM"},
      {"measurement": "GI50", "setting": "MCF7", "value": 170, "unit": "nM"},
      {"measurement": "Activity", "setting": "A-375 [1]", "value": "Active"},
      {"measurement": "Activity", "setting": "A-375 [2]", "value": "Active"},
      {"measurement": "GI50", "setting": "MDA-MB-435", "value": 160, "unit": "nM"},
      {"measurement": "GI50", "setting": "MOLT-4", "value": 190, "unit": "nM"},
      {"measurement": "GI50", "setting": "M14", "value": 170, "unit": "nM"},
      {"measurement": "GI50", "setting": "EKVX", "value": 870, "unit": "nM"},
      {"measurement": "GI50", "setting": "CAKI-1", "value": 190, "unit": "nM"},
      {"measurement": "GI50", "setting": "SK-OV-3", "value": 430, "unit": "nM"},
      {"measurement": "GI50", "setting": "NCI [3]", "value": 190, "unit": "nM"},
      {"measurement": "Activity", "setting": "A-375 [4]", "value": "Active"},
      {"measurement": "GI50", "setting": "MDA-MB-468", "value": 160, "unit": "nM"},
      {"measurement": "GI50", "setting": "SNB-75", "value": 380, "unit": "nM"},
      {"measurement": "GI50", "setting": "MDA-MB-231", "value": 170, "unit": "nM"},
      {"measurement": "GI50", "setting": "K562", "value": 60, "unit": "nM"},
      {"measurement": "GI50", "setting": "NCI [5]", "value": 160, "unit": "nM"},
      {"measurement": "GI50", "setting": "SNB-19", "value": 280, "unit": "nM"},
      {"measurement": "ΔTm", "setting": "Nucleic Acid", "value": 2.3, "unit": "°C"},
      {"measurement": "GI50", "setting": "SK-MEL-2", "value": 420, "unit": "nM"},
      {"measurement": "GI50", "setting": "KM12", "value": 170, "unit": "nM"},
      {"measurement": "GI50", "setting": "HCT-15", "value": 1090, "unit": "nM"},
      {"measurement": "GI50", "setting": "HT-29", "value": 260, "unit": "nM"},
      {"measurement": "GI50", "setting": "HL-60", "value": 180, "unit": "nM"},
      {"measurement": "GI50", "setting": "DU-145", "value": 260, "unit": "nM"},
      {"measurement": "GI50", "setting": "NCI-H522", "value": 120, "unit": "nM"},
      {"measurement": "Activity", "setting": "A-375 [6]", "value": "Active"},
      {"measurement": "GI50", "setting": "UACC-257", "value": 390, "unit": "nM"},
      {"measurement": "GI50", "setting": "OVCAR-5", "value": 330, "unit": "nM"},
      {"measurement": "GI50", "setting": "NCI [7]", "value": 210, "unit": "nM"},
      {"measurement": "GI50", "setting": "OVCAR-4", "value": 370, "unit": "nM"},
      {"measurement": "GI50", "setting": "NCI-H322M", "value": 260, "unit": "nM"},
      {"measurement": "GI50", "setting": "HOP-92", "value": 350, "unit": "nM"},
      {"measurement": "Activity", "setting": "A-375 [8]", "value": 49.01, "unit": "%"},
      {"measurement": "GI50", "setting": "SR", "value": 110, "unit": "nM"},
      {"measurement": "GI50", "setting": "SK-MEL-5", "value": 160, "unit": "nM"}
    ]}
  ]
}
